According to ChEMBL document CHEMBL3526053, “Species-dependent uptake of glycylsarcosine but not oseltamivir in Pichia pastoris expressing the rat, mouse, and human intestinal peptide transporter PEPT1” (Drug Metab Dispos, 2012):

Legend:
Format in all cases: ADME
[1] = target: T1, Solute carrier family 15 member 1 (Homo sapiens, UniProt P46059); assay: Drug uptake in Pichia pastoris GS115 expressing human recombinant PEPT1 at 5 uM after 30s by dual-channel liquid scintillation counting analysis in presence of cephradine relative to control; conditions: 0.5 min
T1 sequence (P46059 whole entry): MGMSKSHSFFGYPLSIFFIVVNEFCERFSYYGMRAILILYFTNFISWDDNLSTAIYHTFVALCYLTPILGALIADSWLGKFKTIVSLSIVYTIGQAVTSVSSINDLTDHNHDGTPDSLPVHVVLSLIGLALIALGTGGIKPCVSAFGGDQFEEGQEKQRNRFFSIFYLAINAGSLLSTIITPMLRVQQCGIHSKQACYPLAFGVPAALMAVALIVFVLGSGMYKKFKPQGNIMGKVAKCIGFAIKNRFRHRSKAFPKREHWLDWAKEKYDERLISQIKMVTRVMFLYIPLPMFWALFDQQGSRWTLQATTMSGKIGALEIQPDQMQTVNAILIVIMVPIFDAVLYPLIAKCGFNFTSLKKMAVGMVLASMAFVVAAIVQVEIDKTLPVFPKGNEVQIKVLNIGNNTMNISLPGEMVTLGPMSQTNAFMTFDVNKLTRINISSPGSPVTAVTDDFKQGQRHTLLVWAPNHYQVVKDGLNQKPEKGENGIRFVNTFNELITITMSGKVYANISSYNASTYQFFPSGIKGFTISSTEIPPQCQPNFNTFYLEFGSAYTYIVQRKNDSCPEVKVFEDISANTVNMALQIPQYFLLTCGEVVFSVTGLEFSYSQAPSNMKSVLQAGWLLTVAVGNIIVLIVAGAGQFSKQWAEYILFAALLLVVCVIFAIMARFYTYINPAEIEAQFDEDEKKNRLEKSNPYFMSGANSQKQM
Method in brief: (§1)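 [3H]GlySar 5.0 µM final, 30-s uptake at 24°C in 100 mM potassium phosphate pH 6.5, with or without a potential inhibitor at 10 mM. Cells are methanol-induced transformants. Values are vector-subtracted and expressed as percent of buffer control. Mean ± SE (n=3). ANOVA with Dunnett's test.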

[2] = target: T2, PEPT1 (Rattus norvegicus, UniProt P51574); assay: Drug uptake in Pichia pastoris GS115 expressing rat recombinant PEPT1 at 5 uM after 30 mins by dual-channel liquid scintillation counting analysis relative to vector control; conditions: read-out: FC
T2 sequence (P51574 whole entry): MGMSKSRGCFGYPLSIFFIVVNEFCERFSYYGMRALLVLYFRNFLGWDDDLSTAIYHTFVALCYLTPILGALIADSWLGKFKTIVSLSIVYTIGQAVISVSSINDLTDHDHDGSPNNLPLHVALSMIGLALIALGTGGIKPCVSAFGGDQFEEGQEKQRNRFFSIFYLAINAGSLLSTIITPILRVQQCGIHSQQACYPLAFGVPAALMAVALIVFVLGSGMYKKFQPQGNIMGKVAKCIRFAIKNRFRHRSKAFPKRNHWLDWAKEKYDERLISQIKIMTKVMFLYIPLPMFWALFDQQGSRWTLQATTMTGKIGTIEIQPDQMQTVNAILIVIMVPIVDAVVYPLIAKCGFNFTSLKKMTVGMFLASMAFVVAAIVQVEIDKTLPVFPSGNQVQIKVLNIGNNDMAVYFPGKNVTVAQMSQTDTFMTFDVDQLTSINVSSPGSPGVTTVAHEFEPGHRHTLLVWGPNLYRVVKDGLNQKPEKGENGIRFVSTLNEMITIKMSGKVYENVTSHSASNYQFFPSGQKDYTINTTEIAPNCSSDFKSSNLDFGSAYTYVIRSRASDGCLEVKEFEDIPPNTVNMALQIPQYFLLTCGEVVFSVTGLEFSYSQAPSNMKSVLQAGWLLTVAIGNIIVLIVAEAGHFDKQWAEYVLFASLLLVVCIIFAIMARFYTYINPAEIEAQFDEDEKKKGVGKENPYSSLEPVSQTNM
Method in brief: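 5.0 µM radiolabelled substrate ([3H]GlySar or [14C]oseltamivir) is incubated 30 min at 24°C with induced transformants in 100 mM potassium phosphate pH 6.5. Cell-associated radioactivity is counted by scintillation after standing 24 h and normalised to OD600. Results are compared with pPIC3.5K vector-alone cells. Mean ± SE (n=6).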

[3] = target: T3, Solute carrier family 15 member 1 (Rattus norvegicus, UniProt P51574); assay: Drug uptake in Pichia pastoris GS115 expressing rat recombinant PEPT1 at 5 uM after 30s by dual-channel liquid scintillation counting analysis in presence of elacridar relative to control; conditions: 0.5 min
T3 sequence (P51574 whole entry): T2 sequence (P51574 whole entry)
Method in brief: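 Rat PEPT1 (pPIC3.5K-rPept1) in GS115 His+Mut+ transformant, methanol-induced 20-24 hr in BMMY at 30°C, washed into 100 mM potassium phosphate pH 6.5. [3H]GlySar final 5.0 µM with inhibitor at 10 mM, 30 sec at 24°C. Counts taken by liquid scintillation after 24 hr standing. Values are vector-subtracted and given as % of buffer control. Mean ± SE, n=3.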

[4] = target: T4, Solute carrier family 15 member 1 (Mus musculus, UniProt Q9JIP7); assay: Drug uptake in Pichia pastoris GS115 expressing mouse recombinant PEPT1 at 5 uM after 30s by dual-channel liquid scintillation counting analysis in presence of cefazolin relative to control; conditions: 0.5 min; method in brief: as §1
T4 sequence (Q9JIP7 whole entry): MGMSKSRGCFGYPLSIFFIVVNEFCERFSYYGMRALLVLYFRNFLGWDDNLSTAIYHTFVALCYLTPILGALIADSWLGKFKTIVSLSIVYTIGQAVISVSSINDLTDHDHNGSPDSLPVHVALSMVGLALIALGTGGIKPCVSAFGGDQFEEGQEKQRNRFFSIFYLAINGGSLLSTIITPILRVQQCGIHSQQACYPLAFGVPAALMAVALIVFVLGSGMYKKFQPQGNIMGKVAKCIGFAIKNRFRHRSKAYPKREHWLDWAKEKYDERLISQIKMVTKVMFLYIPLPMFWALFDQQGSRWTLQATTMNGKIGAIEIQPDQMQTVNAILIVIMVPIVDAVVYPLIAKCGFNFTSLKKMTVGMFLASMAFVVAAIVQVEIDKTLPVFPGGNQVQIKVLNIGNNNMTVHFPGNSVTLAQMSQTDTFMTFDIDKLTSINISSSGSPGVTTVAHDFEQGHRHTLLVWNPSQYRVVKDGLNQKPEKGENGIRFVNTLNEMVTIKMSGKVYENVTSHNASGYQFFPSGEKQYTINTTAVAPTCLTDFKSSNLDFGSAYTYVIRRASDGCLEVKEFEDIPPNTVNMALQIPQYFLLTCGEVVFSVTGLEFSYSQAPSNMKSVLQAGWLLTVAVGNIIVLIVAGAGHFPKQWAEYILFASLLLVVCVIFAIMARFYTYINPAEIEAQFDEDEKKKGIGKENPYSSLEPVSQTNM

Drug uptake [1]: 23.2%
uptake ratio at 0.5 h, 5 µM [2]: 100
Drug uptake [3]: 119%
Drug uptake [4]: 87.4%
SMILES: [3H]C(C(=O)O)N(C)C(=O)CN (centres undefined)
